High-throughput results deposited in PubChem BioAssay by The Scripps Research Institute Molecular Screening Center.
CHO parental Ca = signal in parental CHO cells, OX1R antagonist counter-screen; 330,000 tested, 0.63% active; AID 463079; inhibition, % at 5.6 µM; parental CHO-K1, ATP-induced calcium, Fluo-8 fluorescence;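 active means inhibition above that plate's mean sample inhibition plus 3 SD, cut at about 26% in these data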;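 further: 0% = ATP-challenged DMSO wells and 100% = DMSO wells without ATP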
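Test system: parental CHO cells; detection: calcium-sensitive Fluo-8 fluorescence; evaluation: percent inhibition of calcium signal; also added: ATP as calcium-mobilizing challenge; repeats: one well per compound; control set: ATP-challenged DMSO wells low, unchallenged DMSO wells high; compound: single nominal dose of 5.6 µM per compound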
TRPN1 ag = zebrafish TRPN1 (NompC) channel agonism. AID 1424. HEK293 zebrafish TRPN1-YFP, Fluo-8 calcium fluorescence; 100% = response to 87 µM carbachol. activation, % at 3 µM. 220,000 tested, 0.18% active;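 active means activation above its plate's cutoff, the mean activation of test wells on that plate plus 3 SD, cut at about 19% in these data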;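 further: 0% = DMSO alone and 100% = 87 µM carbachol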
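System: zebrafish TRPN1-YFP in HEK293 cells / Dosing: 3 µM single point / Timing: dye loading 1 h at 37 °C, then 30 min room temperature / Signal: Fluo-8 calcium fluorescence, excitation 470-495 nm, emission 515-575 nm / Read-out basis: percent activation from peak over basal fluorescence ratio, control-normalized / Control set: high carbachol 87 µM, low DMSO alone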
OX1R antag-1 = blocks the human orexin 1 receptor; O43613; OX1R-expressing cells, FRET antagonist read-out; inhibition, % at 6.6 µM; 330,000 tested, 1.8% active; AID 485270; in the data active means inhibition mostly above about 38%, no sharp cut-off; inactive means mostly below about 40%;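 further: 0% = agonist challenge alone and 100% = reference antagonist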
GPR7 antag = human neuropeptides B/W receptor 1 antagonism; P48145; GPR7-expressing cells, fluorescence antagonist assay; inhibition, % at 4.4 µM; 290,000 tested, 1.1% active; AID 1861; in the data active means inhibition above about 16%, passing the limit was not always enough;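 further: cells stimulated with the agonist NPW; 0% = agonist with vehicle and 100% = vehicle without agonist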
Target sequence (P48145 whole entry, looked up): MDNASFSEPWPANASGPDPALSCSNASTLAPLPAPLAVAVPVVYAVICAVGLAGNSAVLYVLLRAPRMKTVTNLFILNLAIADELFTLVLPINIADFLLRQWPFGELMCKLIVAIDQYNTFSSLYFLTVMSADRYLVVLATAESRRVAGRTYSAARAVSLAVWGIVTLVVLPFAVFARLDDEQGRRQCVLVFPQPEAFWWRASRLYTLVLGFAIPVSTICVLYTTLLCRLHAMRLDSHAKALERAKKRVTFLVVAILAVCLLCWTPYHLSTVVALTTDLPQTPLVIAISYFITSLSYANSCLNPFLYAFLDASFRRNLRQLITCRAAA
TRPML3 agonist = activates the human TRPML3 channel; Q8TDD5; HEK293 TRPML3-YFP, Fluo-8 calcium fluorescence; 100% = the carbachol control signal; activation, % at 3 µM; 220,000 tested, 0.29% active;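 active means activation above its plate's cutoff, the mean activation of the plate's test wells plus 3 SD, cut at about 12% in these data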;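 further: 0% = DMSO only wells and 100% = carbachol wells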
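system = HEK293 cells stably carrying human TRPML3-YFP | doses = one concentration, 3 µM nominal, 0.3% DMSO | timing = dye loading 1 h 37 °C then 30 min ambient, 125 s read | detection = Fluo-8 calcium dye fluorescence, ex 470-495, em 515-575 nm | benchmarks = high control carbachol 87 µM, low control DMSO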
OX1R antag-2 = human HCRTR1 antagonism | CHO/OX1R cells, Fluo-8 calcium fluorescence, orexin A | inhibition, % at 5 µM | 330,000 tested, 0.43% active;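 active means inhibition above its plate's threshold, mean inhibition of all tested compounds on the plate plus 3 SD, cut at about 37% in these data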;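 further: 0% = orexin A challenge wells and 100% = SB-334867-A antagonist wells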
Starred values were filed as active, the others as inactive; . = no result shown. Only some compounds are listed: those with a hit (about 3.2% of all), similar ones and a draw of the others.

SMILES	CHO parental Ca	TRPN1 ag	OX1R antag-1	GPR7 antag	TRPML3 agonist	OX1R antag-2
CCCCC(=O)Nc1nc2ccc3nc(C)sc3c2s1	-18	0	52*	-12	0	-11
CCOC(=O)c1c(NC(=O)CSc2nc3ccc(C)cc3[nH]2)sc2c1CC(C)(C)NC2(C)C	-26	.	10	.	.	-39
O=C(O)c1cccc(Nc2ccncc2[N+](=O)[O-])c1	3	.	38*	-5	.	-18
COC(=O)c1ccc(-c2ccc(/C=N/NC(=O)Cc3nnc(N)s3)o2)cc1	-17	2	18	0	1	-6
C[C@@H](C(=O)Nc1ccc2ccccc2c1)[C@@H]1C[C@@]1(C)[C@@H](NC(=O)c1ccccc1)c1ccccc1	-14	-1	21	6	1	-19
CCCN1C(=O)/C(=C/c2ccc(N3CCCC3)c(C)c2)NC1=S	87*	85*	22	4	52*	93*
COc1ccccc1-c1cc(C(=O)N2CCCC2)no1	-19	.	42	-13	.	-7
CCc1c(C(=O)NNC(=O)Nc2ccc3c(c2)OCO3)csc1C	.	.	.	-10	.	.
COc1ccc(CCNC(=O)CN2C(=O)COc3ccc(S(=O)(=O)N4CCCC4)cc32)c(OC)c1	-29	.	16	11	.	-13
Cc1cc(OCc2cc(C(=O)N3CCC(Oc4cccnc4)CC3)no2)cc(C)c1Cl	56*	.	23	-4	.	30
CCN1CCN(CCNC(=O)c2cn(Cc3ccccc3F)nn2)CC1	-4	28*	1	-11	0	1
CCOC(=O)C1CCN(CC(=O)Nc2c(C(=O)OC)[nH]c3ccc(Cl)cc23)CC1	-13	1	41	18*	0	-3
O=C(O)Cn1nnc(COc2ccccc2)n1	1	.	15	-8	.	-19
Cn1cnnc1Sc1ccc(C(=O)OCC(=O)NC2CC2)cc1[N+](=O)[O-]	.	1	.	-5	0	.
COc1cccc2c1C(=O)c1c(O)c3c(c(O)c1C2=O)C[C@](O)(C(C)=O)C[C@H]3O[C@@H]1C[C@@H](N)[C@@H](O)[C@@H](C)O1	10	.	49*	.	.	4
N#CC1=C(N)Oc2cc(O)c(Cl)cc2C1c1ccccc1F (centres undefined)	30*	.	28	-11	.	21
COCCn1c(C)cc(C(=O)CN2C(=O)NC3(CCCCCCC3)C2=O)c1C	-15	1	63*	-2	0	-2
Cc1cc(C)c2cc(C#N)c(N3CCCN(S(=O)(=O)c4ccccc4)CC3)nc2c1	-17	-1	38	-9	0	-17
COc1ccc(-c2csc(NC(=O)c3c(OC)cccc3OC)n2)cc1	-15	.	68*	-22	.	2
O=[N+]([O-])c1ccc(Cl)c(CN2CCN(c3ncccn3)CC2)c1	-15	.	23	-9	.	-21
Cc1cc(C)cc(NC(=O)C2CCCN(S(=O)(=O)c3c(C)noc3C)C2)c1 (centres undefined)	-17	.	72*	-9	.	11
Nc1ccccc1Nc1ccncc1[N+](=O)[O-]	-4	0	24	-4	0	-7
Cc1cc(C(C#N)c2ccc(Cl)cc2)c(Cl)cc1NC(=O)c1cc(I)cc(I)c1O (centres undefined)	47*	.	62*	.	.	29
COc1cc(/C=N/NC(=O)c2ccc3c(c2)OCCO3)c(Br)c(Br)c1O	-15	.	65*	-1	.	4
CCCSc1nnc(-c2cccc(S(=O)(=O)N(C)C)c2)n1-c1cc(OC)ccc1OC	-19	-1	8	20*	-1	-53
SMILES	CHO parental Ca	TRPN1 ag	OX1R antag-1	GPR7 antag	TRPML3 agonist	OX1R antag-2
COc1ccccc1NC(=O)C1CCCCN1S(=O)(=O)c1ccc(F)cc1 (centres undefined)	-15	0	57*	2	0	4
COc1ccc(-c2nc3ccccn3c2Cl)cc1	-13	.	43*	3	.	-18
CCc1nc2ccc(Cc3ccc4nc(CC)[nH]c4c3)cc2[nH]1	4	.	-4	3	.	-32
O=C(c1ccc(CSc2nc3ccncc3[nH]2)cc1)N1CCN(c2cccc(Cl)c2)CC1	73*	0	34*	-2	1	22
COc1ccc(CNC(=O)c2cc(-c3ccncc3)nc3c(C)cc(C)cc23)cc1OC	-19	2	48*	-4	0	-8
O=C(c1ccc(S(=O)(=O)c2cccc(Cl)c2)c([N+](=O)[O-])c1)N1CCN(c2ccccn2)CC1	33*	4	43	12	3	4
N#C/C(=N/Nc1ccc(OC(F)(F)F)cc1)C(N)=S	20	23*	54*	8	15*	41*
COc1cc(/C=C2/SC(=O)NC2=O)ccc1Oc1ccc([N+](=O)[O-])cc1[N+](=O)[O-]	-1	2	47*	-8	1	-14
CCCC[C@@H]1CNCCN1CCc1cc(C(F)(F)F)cc(C(F)(F)F)c1	-12	.	27	.	.	-28
O=c1[nH]c(=S)[nH]c2nc(-c3ccccc3)cnc12	-4	.	63*	.	.	-11
O=C(CSCc1ccc(Cl)cc1)Nc1cc([N+](=O)[O-])ccc1O	5	25*	105*	3	18*	14
CC(=O)c1c(C)[nH]c(C(=O)OCc2ccc([N+](=O)[O-])cc2)c1C	-14	.	17	-10	.	-28
O=C(Nc1ccccc1)NC1CCCCCCC1	-10	.	18	.	.	-32
OC(CN1CCOCC1)(c1ccccc1)c1ccccn1 (centres undefined)	-8	.	5	12	.	-2
COc1ccc(-c2c(-c3cc(OC)cc(OC)c3)n(C)c3ccc(-c4ccc5cc[nH]c5c4)cc23)cc1	-2	.	5	.	.	-7
Cc1cc(-c2nc(C)c(-c3nnc(SCC(=O)Nc4ccc(Cl)cc4)n3C)s2)no1	8	0	3	-14	2	4
CN(CC(=O)Nc1ccc2c(c1)CCC2)CC(=O)Nc1ccccc1Br	-15	-2	40*	-4	0	-6
Cc1ccc(C(=O)Nc2cccc3cccnc23)cc1C	-21	.	68*	3	.	35
CCOC(=O)c1c(-c2ccc(Cl)cc2)csc1NC(=O)CNCc1ccco1	-23	3	35	-2	0	-24
O=C(c1ccc([N+](=O)[O-])o1)N1CCc2ccccc21	-11	.	42*	-15	.	-16
Cc1ccccc1C(=O)Nc1cccc(-c2cn3ccccc3n2)c1	-20	3	73*	-10	2	-24
Cc1cc(C(C)(C)C)c(OC(=O)[C@@H]2OC(c3ccccc3)=C[C@H]2c2ccccc2)c(C(C)(C)C)c1	-36	.	10	.	.	-12
